Most compounds without a hit are left out; they make up all but 2.7% or so of the library.
PAFAH2 inh = PAFAH2 (human) inhibition | recombinant PAFAH2, FP-rhodamine activity probe, fluorescence polarization | Q99487 | 340,000 compounds, 0.99% hits | AID 492956 | inhibition, % at 3.39 µM;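 active = inhibition above the mean over all tested compounds plus 3 SD, cut at about 30% in these data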;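 also: inhibitors block probe labeling of enzyme so polarization drops; 0% = enzyme with DMSO and 100% = wells lacking PAFAH2 protein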
pPAFAH inh = inhibitors of human plasma PAF acetylhydrolase (pPAFAH). Q13093. recombinant pPAFAH, FP-rhodamine probe fluorescence polarization. inhibition, % at 3.39 µM. 330,000 compounds, 1.5% hits. AID 463082;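 active = inhibition above the mean inhibition across the screen plus 3 SD, cut at about 25% in these data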;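 also: inhibitors block binding of the rhodamine activity-based probe so polarization drops; 0% = enzyme with DMSO and 100% = wells lacking pPAFAH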
ASAP1 GAP inh = inhibitors of human ASAP1 ArfGAP activity; Q9ULH1; ASAP1-stimulated ARF1 GTP hydrolysis, GDP FP detection; inhibition, % at 16.5 µM; 360,000 compounds, 0.19% hits; in the data active = inhibition above about 25%;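 also: 0% = vehicle with enzyme and substrate and 100% = no enzyme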
PAFAH1B2 FP inh = blocks human PAF acetylhydrolase 1b catalytic subunit 2. P68402. recombinant PAFAH1B2, FP-rhodamine activity probe, fluorescence polarization. inhibition, % at 3.39 µM. 340,000 compounds, 1.2% hits;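 active = inhibition above the mean of all tested compounds plus 3 SD, cut at about 24% in these data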;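 also: 0% = enzyme with DMSO and 100% = wells lacking PAFAH1B2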
Target sequence (P68402 whole entry, looked up): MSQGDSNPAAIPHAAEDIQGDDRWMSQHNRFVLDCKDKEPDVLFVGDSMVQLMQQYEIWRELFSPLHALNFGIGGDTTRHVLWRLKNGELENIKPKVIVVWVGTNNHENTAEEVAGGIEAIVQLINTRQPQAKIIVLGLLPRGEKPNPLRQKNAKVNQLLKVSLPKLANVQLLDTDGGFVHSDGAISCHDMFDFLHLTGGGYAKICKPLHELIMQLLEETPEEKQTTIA
ARFGAP1 inh = rat ARFGAP1 inhibition; Q62848; Arfgap1-stimulated ARF1 GTP hydrolysis, GDP FP detection; AID 651572; inhibition, % at 16.5 µM; 360,000 compounds, 0.26% hits;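 active = inhibition above a per-plate limit, mean inhibition of low control wells plus 3 SD, cut at about 25% in these data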;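 also: 0% = DMSO wells with enzyme and 100% = wells lacking Arfgap1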
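System: truncated rat Arfgap1 GAP domain / Medium: HEPES-based buffer, pH 7.5 / Also added: N-terminally truncated human ARF1-GTP substrate / Incubation: enzyme reaction 120 min at 25 °C after 20 min preincubation / Measured by: FP of antibody-bound GDP Alexa 633 tracer, ex 620/em 688 nm / Replicates: singlicate, each compound tested once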
PAFAH1B3 FP inh = inhibitors of human PAFAH1B3. Q15102. recombinant PAFAH1B3, FP-rhodamine probe, fluorescence polarization. inhibition, % at 3.39 µM. 340,000 compounds, 0.28% hits. AID 492972;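 active = inhibition above the screen-wide average of all tested compounds plus 3 SD, cut at about 25% in these data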;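 also: 0% = enzyme with DMSO only and 100% = wells lacking PAFAH1B3 protein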
ARFGAP1 inh conf = confirmation of rat ARFGAP1 inhibitors; shares compounds with ARFGAP1 inh; ARFGAP1-stimulated ARF1 GTP hydrolysis, GDP tracer FP; inhibition, % at 16.5 µM; 890 compounds, 30% hits; AID 651608;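 active = average inhibition over triplicates above the hit cutoff set in the earlier primary screen, cut at about 25% in these data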;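 also: 0% = Arfgap1 plus ARF1-GTP with DMSO and 100% = wells lacking Arfgap1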
Target sequence (Q62848 whole entry, looked up): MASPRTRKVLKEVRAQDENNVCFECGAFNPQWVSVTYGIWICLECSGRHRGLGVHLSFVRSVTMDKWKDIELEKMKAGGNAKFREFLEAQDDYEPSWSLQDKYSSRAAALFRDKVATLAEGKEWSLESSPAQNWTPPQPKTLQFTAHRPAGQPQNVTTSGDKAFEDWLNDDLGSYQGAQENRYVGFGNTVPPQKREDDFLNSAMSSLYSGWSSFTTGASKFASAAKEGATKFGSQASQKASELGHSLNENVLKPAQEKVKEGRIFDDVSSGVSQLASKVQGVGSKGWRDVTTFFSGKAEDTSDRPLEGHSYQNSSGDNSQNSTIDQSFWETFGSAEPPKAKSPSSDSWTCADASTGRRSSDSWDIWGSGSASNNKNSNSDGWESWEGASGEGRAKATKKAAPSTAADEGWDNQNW
An asterisk follows results filed as active.

What do the screens show for `CCCCCc1c(C)nc(N2CCc3ccccc32)[nH]c1=O`?
PAFAH2 inh: 3; ASAP1 GAP inh: 6; PAFAH1B2 FP inh: 6; ARFGAP1 inh: 26*; PAFAH1B3 FP inh: 3; ARFGAP1 inh conf: 3

Results for Cc1ccc(Cl)cc1NC(=O)OCCN(C)C(=O)Nc1cc(Cl)ccc1C ?
ASAP1 GAP inh: -2; ARFGAP1 inh: 15

What do the screens show for `Cc1cccc(NC2CNC(=O)NC2=O)c1` (stereo not drawn)?
PAFAH2 inh: 2; ASAP1 GAP inh: -8; PAFAH1B2 FP inh: 5; ARFGAP1 inh: 9; PAFAH1B3 FP inh: 2

Results for Cc1nc(NCc2ccc(S(N)(=O)=O)cc2)c2c(C)c(C)sc2n1 ?
PAFAH2 inh: -3; pPAFAH inh: 4; ASAP1 GAP inh: 22; PAFAH1B2 FP inh: 6; ARFGAP1 inh: 44*; PAFAH1B3 FP inh: -1; ARFGAP1 inh conf: 32*

Results for COc1cc(=O)oc(C=O)c1C ?
ASAP1 GAP inh: 5; ARFGAP1 inh: 6

How did COc1ccc(CNC(=O)COC(=O)CO/N=C(\C)c2ccc3c(c2)OCO3)cc1 do in these assays?
PAFAH2 inh: -7; pPAFAH inh: 14; ASAP1 GAP inh: -2; PAFAH1B2 FP inh: 2; ARFGAP1 inh: 11; PAFAH1B3 FP inh: 4

What do the screens show for `CNc1nc(-c2c[nH]c3ccccc23)cs1`?
PAFAH2 inh: 5; pPAFAH inh: 1; ASAP1 GAP inh: 10; PAFAH1B2 FP inh: -2; ARFGAP1 inh: 31*; PAFAH1B3 FP inh: 5; ARFGAP1 inh conf: 1

Results for COc1cc2oc(-c3ccc(O)cc3)cc(=O)c2c(O)c1OC ?
PAFAH2 inh: 6; pPAFAH inh: 2; ASAP1 GAP inh: 8; PAFAH1B2 FP inh: 9; ARFGAP1 inh: 36*; PAFAH1B3 FP inh: 9; ARFGAP1 inh conf: 8

How did CCN=C1NC(CCc2ccccc2)C(C(=O)OC)=C(C)N1Cc1ccccc1C(F)(F)F (stereo not drawn) do in these assays?
ASAP1 GAP inh: -4; ARFGAP1 inh: -2

Results for COC1=C/C(=C/c2c(N)n3cc(C)sc3nc2=O)C=CC1=O ?
PAFAH2 inh: -3; pPAFAH inh: -2; ASAP1 GAP inh: 5; PAFAH1B2 FP inh: -1; ARFGAP1 inh: -2; PAFAH1B3 FP inh: 9

Results for CCN(CC)S(=O)(=O)N1CCC(C(=O)NCC2COc3ccccc3O2)CC1 (stereo not drawn) ?
PAFAH2 inh: -2; pPAFAH inh: 5; PAFAH1B2 FP inh: 4; PAFAH1B3 FP inh: 4

What do the screens show for `O=c1[nH]c2ccccc2nc1-c1c[nH]c2ccccc12`?
PAFAH2 inh: -4; pPAFAH inh: 9; ASAP1 GAP inh: 4; PAFAH1B2 FP inh: 1; ARFGAP1 inh: 26*; PAFAH1B3 FP inh: 5; ARFGAP1 inh conf: 13

How did Nc1cc2[nH]c(=O)c3ccccc3c2cc1[N+](=O)[O-] do in these assays?
PAFAH2 inh: 16; ASAP1 GAP inh: -13; PAFAH1B2 FP inh: 16; ARFGAP1 inh: 28*; PAFAH1B3 FP inh: 16; ARFGAP1 inh conf: 20

How did Cc1sc(NC(=O)CSc2nnc(COc3ccccc3)n2C)c(C#N)c1C do in these assays?
PAFAH2 inh: -6; pPAFAH inh: 4; ASAP1 GAP inh: 5; PAFAH1B2 FP inh: 5; ARFGAP1 inh: 25*; PAFAH1B3 FP inh: -3; ARFGAP1 inh conf: 11

How did CCN1CCN(c2ccc(S(=O)(=O)N3CCCCC3)cc2NC(=O)/C=C/c2ccc([N+](=O)[O-])cc2)CC1 do in these assays?
PAFAH2 inh: 6; pPAFAH inh: 5; ASAP1 GAP inh: 29*; PAFAH1B2 FP inh: -4; ARFGAP1 inh: 42*; PAFAH1B3 FP inh: 2; ARFGAP1 inh conf: 45*

How did C[C@H](CO)N1C[C@H](C)[C@@H](CN(C)S(=O)(=O)c2ccc(F)cc2)Oc2ccc(NC(=O)Nc3ccc(C(F)(F)F)cc3)cc2C1=O do in these assays?
PAFAH2 inh: -77; pPAFAH inh: -31; ASAP1 GAP inh: 20; PAFAH1B2 FP inh: -55; ARFGAP1 inh: 6; PAFAH1B3 FP inh: -80

What do the screens show for `Cn1nc(-c2ccc(C(=O)Nc3cccnc3)cc2)c2ccccc2c1=O`?
PAFAH2 inh: -2; pPAFAH inh: 1; ASAP1 GAP inh: -2; PAFAH1B2 FP inh: 1; ARFGAP1 inh: 25*; PAFAH1B3 FP inh: 2; ARFGAP1 inh conf: 1

What do the screens show for `O=C(Oc1ccccc1)N1CCCC1`?
PAFAH2 inh: 2; pPAFAH inh: -3; ASAP1 GAP inh: -20; PAFAH1B2 FP inh: -2; ARFGAP1 inh: 0; PAFAH1B3 FP inh: -6

How did CC(=O)n1cc(/C=N/NC(=O)c2ccc(Cl)cc2)c2ccccc21 do in these assays?
PAFAH2 inh: 0; pPAFAH inh: -1; ASAP1 GAP inh: 2; PAFAH1B2 FP inh: 1; ARFGAP1 inh: 27*; PAFAH1B3 FP inh: 6; ARFGAP1 inh conf: -2

How did COCCN1C(=O)CSCC1(C)C(=O)Nc1c(C)cccc1C (stereo not drawn) do in these assays?
ASAP1 GAP inh: 2; ARFGAP1 inh: 2

How did CCC(CCC(=O)Nc1cccc([N+](=O)[O-])c1)C(=O)O (stereo not drawn) do in these assays?
PAFAH2 inh: 2; pPAFAH inh: 1; ASAP1 GAP inh: 1; PAFAH1B2 FP inh: 2; ARFGAP1 inh: -2; PAFAH1B3 FP inh: 3

Results for CCCCOC(=O)NC(NCC(O)c1ccccc1)(C(F)(F)F)C(F)(F)F (stereo not drawn) ?
PAFAH2 inh: 4; pPAFAH inh: 2; ASAP1 GAP inh: 5; PAFAH1B2 FP inh: 0; ARFGAP1 inh: 31*; PAFAH1B3 FP inh: 2; ARFGAP1 inh conf: -6

How did COC(=O)[C@]12C[C@H](CC(=O)N3CCCCC3)C(=O)N(Cc3ccccc3)C1=C[C@H](C(C)(C)C)O[C@@H]2C do in these assays?
ASAP1 GAP inh: 8; ARFGAP1 inh: -9

Results for COc1ccc2[nH]c(O)c(N=O)c2c1 ?
PAFAH2 inh: 11; pPAFAH inh: 17; ASAP1 GAP inh: -2; PAFAH1B2 FP inh: 8; ARFGAP1 inh: 7; PAFAH1B3 FP inh: 19

How did COc1ccc(NC(=O)c2ccc3c(c2)C(=O)N(Cc2ccncc2)C3=O)cc1S(N)(=O)=O do in these assays?
PAFAH2 inh: -6; pPAFAH inh: 2; ASAP1 GAP inh: -1; PAFAH1B2 FP inh: 3; ARFGAP1 inh: 35*; PAFAH1B3 FP inh: 4; ARFGAP1 inh conf: 13

Results for COC(=O)c1cc(C)[nH]c2c(C)cc3nc4ccccc4c3c12 ?
PAFAH2 inh: 7; pPAFAH inh: 0; ASAP1 GAP inh: -1; PAFAH1B2 FP inh: 2; ARFGAP1 inh: 41*; PAFAH1B3 FP inh: 11; ARFGAP1 inh conf: 14

Screening results as filed in PubChem.
